Data published in ChEMBL document CHEMBL3108741 (J Med Chem, 2014).
pEC50, pIC50: −log10 of the molar value. Calls of active or inactive are those of the source.

Experiments:
Rattus norvegicus [1] = species: Rattus norvegicus; test: Positive allosteric modulation of rat alpha1beta2gamma2L GABAA receptor expressed in Xenopus laevis oocytes assessed as potentiation of GABA-induced chloride current elicitation by two-electrode voltage clamp technique relative to control; assay type: cell-based
Xenopus laevis [2] = test: Anesthetic effect on prelimb-bud stage Xenopus laevis tadpole assessed as loss of righting reflex after 3 hrs; assay type: functional, organism-based
HEK293 [3] = test: Positive allosteric modulation of wild type rat alpha1beta2gamma2L GABAA receptor expressed in HEK293 cells assessed as longest-lived intracluster open time at 20 uM by […] relative to control; assay type: cell-based
Rattus norvegicus [4] = species: Rattus norvegicus; test: […] of rat alpha1beta2gamma2L GABAA receptor expressed in Xenopus laevis oocytes assessed as chloride current elicitation at 10 uM by two-electrode voltage clamp technique relative to GABA; assay type: cell-based
How it was run: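 Rat α1β2γ2L GABAA receptors expressed in Xenopus oocytes, at least four oocytes. Direct current gated by 10 μM compound without GABA, expressed as the ratio of compound-only current to current evoked by 2 μM GABA; mean ± SEM.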

Rattus norvegicus [5] = species: Rattus norvegicus; test: Positive allosteric modulation of rat alpha1beta2gamma2L GABAA receptor expressed in Xenopus laevis oocytes assessed as potentiation of GABA-induced chloride current elicitation at 1 uM by two-electrode voltage clamp technique relative to control; assay type: cell-based
HEK293 [6] = test: Positive allosteric modulation of wild type rat alpha1beta2gamma2L GABAA receptor expressed in HEK293 cells assessed as OT long at 20 uM by […]; assay type: cell-based
How it was run: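 Single-channel recording of rat wild-type α1β2γ2L GABAA receptors. Receptors were activated by 50 μM GABA with or without 20 μM compound, in 4-7 patches. Intracluster open-time histograms were fitted to sums of two or three exponentials, and the long open-time component was taken from the fit.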

HEK293 [7] = test: Positive allosteric modulation of wild type rat alpha1beta2gamma2L GABAA receptor expressed in HEK293 cells assessed as longest-lived intracluster closed time at 20 uM by […] relative to control; assay type: cell-based
[8] = Displacement of [35S]TBPS from rat picrotoxin binding site of GABAA receptor after 2 hrs by scintillation counting analysis
How it was run: (§1)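 [35S]TBPS binding inhibition; duplicate experiments each run in triplicate, mean ± SEM. Highest concentration tested 30 μM; IC50 from fitted binding curve, with maximal displacement noted where inhibition was partial.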

Xenopus laevis [9] = test: Anesthetic effect on prelimb-bud stage Xenopus laevis tadpole assessed as loss of swimming reflex after 3 hrs; assay type: functional, organism-based
[10] = Lipophilicity, log P of the compound; assay type: physicochemical; conditions: octanol/water
Rattus norvegicus [11] = species: Rattus norvegicus; test: Positive allosteric modulation of rat alpha1beta2gamma2L GABAA receptor expressed in Xenopus laevis oocytes assessed as potentiation of GABA-induced chloride current elicitation at 0.1 uM by two-electrode voltage clamp technique relative to control; assay type: cell-based
Rattus norvegicus [12] = species: Rattus norvegicus; test: Positive allosteric modulation of rat alpha1beta2gamma2L GABAA receptor expressed in Xenopus laevis oocytes assessed as potentiation of GABA-induced chloride current elicitation at 10 uM by two-electrode voltage clamp technique relative to control; assay type: cell-based
Mus musculus [13] = test: Anesthetic effect in mouse assessed as duration of loss of righting reflex at 1 mg/kg, iv; assay type: functional, organism-based; set-up: dose 1 mg/kg
How it was run: (§2)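 Tail-vein injection in mice, with anesthesia read as loss of righting reflex (LRR): duration, onset and recovery scored. Compounds were dissolved in 22.5% aqueous 2-(hydroxypropyl)-β-cyclodextrin. Lower doses came from serial dilution of the 8 mg/kg solution with 0.9% saline. Doses tested were 1, 2, 4 and 8 mg/kg.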

Mus musculus [14] = test: Anesthetic effect in mouse assessed as duration of loss of righting reflex at 8 mg/kg, iv; assay type: functional; how it was run: as §2
HEK293 [15] = test: Positive allosteric modulation of rat alpha1S240Lbeta2gamma2L GABAA receptor mutant expressed in HEK293 cells assessed as potentiation of GABA-induced chloride current elicitation at 20 uM by […] relative to control; assay type: cell-based
How it was run: (§3)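 HEK 293 cells expressing wild-type or α1 mutant receptors, whole-cell recording. Peak currents elicited by GABA at 5 μM for wild type or 10 μM for mutants (11–17% of maximal), with or without 20 μM compound. Mean ± S.D., 4–7 cells per receptor–compound combination.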

Mus musculus [16] = test: Anesthetic effect in mouse assessed as recovery of righting reflex at 8 to 16 mg/kg, iv; assay type: functional; conditions: dose mg/kg 8-16
How it was run: (§4)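 Mice were given intravenous tail-vein injections at 8 and 16 mg/kg. The compound was in 22.5% aqueous 2-(hydroxypropyl)-β-cyclodextrin. Anesthesia was defined as loss of righting reflex, and onset, duration and recovery of the reflex were followed.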

Mus musculus [17] = test: Anesthetic effect in mouse assessed as onset of loss of righting reflex at 8 to 16 mg/kg, iv; assay type: functional; conditions: dose mg/kg 8-16; how it was run: as §4
HEK293 [18] = test: Positive allosteric modulation of rat alpha1W245Lbeta2gamma2L GABAA receptor mutant expressed in HEK293 cells assessed as potentiation of GABA-induced chloride current elicitation at 20 uM by […] relative to control; assay type: cell-based; how it was run: as §3
HEK293 [19] = test: Positive allosteric modulation of rat alpha1Q241Lbeta2gamma2L GABAA receptor mutant expressed in HEK293 cells assessed as potentiation of GABA-induced chloride current elicitation at 20 uM by […] relative to control; assay type: cell-based; how it was run: as §3
Mus musculus [20] = test: Anesthetic effect in mouse assessed as onset of loss of righting reflex at 1 to 8 mg/kg, iv; assay type: functional; conditions: dose mg/kg 1-8; how it was run: as §2
Mus musculus [21] = test: Anesthetic effect in mouse assessed as duration of loss of righting reflex at 4 mg/kg, iv; assay type: functional; how it was run: as §2
Mus musculus [22] = test: Anesthetic effect in mouse assessed as recovery of righting reflex at 1 to 8 mg/kg, iv; assay type: functional; conditions: dose mg/kg 1-8
How it was run: (§5)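 Mice, tail vein injection; compound in 22.5% aqueous 2-(hydroxypropyl)-β-cyclodextrin, lower doses by serial dilution of the 8 mg/kg stock with 0.9% saline. Anesthesia scored as loss of righting reflex; duration of LRR recorded at each dose.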

HEK293 [23] = test: Positive allosteric modulation of wild type rat alpha1beta2gamma2L GABAA receptor expressed in HEK293 cells assessed as potentiation of GABA-induced chloride current elicitation at 20 uM by […] relative to control; assay type: cell-based; how it was run: as §3
Mus musculus [24] = test: Anesthetic effect in mouse assessed as duration of loss of righting reflex at 2 mg/kg, iv; assay type: functional; how it was run: as §2
Xenopus laevis [25] = test: Anesthetic effect on prelimb-bud stage Xenopus laevis tadpole assessed as loss of swimming reflex at 10 uM after 3 hrs; assay type: functional, organism-based
Rattus norvegicus [26] = species: Rattus norvegicus; test: Displacement of [35S]TBPS from rat picrotoxin binding site of GABAA receptor at 30 uM after 2 hrs by scintillation counting analysis; how it was run: as §1
Mus musculus [27] = test: Anesthetic effect in mouse assessed as duration of loss of righting reflex at 16 mg/kg, iv; assay type: functional; how it was run: as §5
Xenopus laevis [28] = test: Anesthetic effect on prelimb-bud stage Xenopus laevis tadpole assessed as loss of righting reflex at 10 uM after 3 hrs; assay type: functional, organism-based

Row | SMILES | Activity (Rattus norvegicus [1]) | pEC50 (Xenopus laevis [2]) | Ratio (HEK293 [3]) | Ratio (Rattus norvegicus [4]) | Ratio (Rattus norvegicus [5]) | TIME (HEK293 [6]) [ms] | Ratio (HEK293 [7]) | pIC50 [8] | pEC50 (Xenopus laevis [9]) | logP [10] | Ratio (Rattus norvegicus [11]) | Ratio (Rattus norvegicus [12]) | other results
1 | C[C@@]12CC[C@@H]3[C@@H]4CC[C@H](O)C[C@H]4CC[C@H]3[C@@H]1CC(=O)C2 | Dose-dependent effect | 5.94 | 0.2 | 0.02 | 2.43 | 9.8 | 0.11 | 6.62 | 5.26 | 3.24 | 0.97 | 10.5 | 
2 | CO[C@H]1[C@H]2CC[C@H]3[C@@H]4CC(=O)C[C@]4(C)CC[C@@H]3[C@]2(C)CC[C@@H]1O | Dose-dependent effect | 6.47 | 0.53 | 0.08 | 6.48 | 17.7 | 0.06 | 7.08 | 5.76 | 3.19 | 1.41 | 16 | Activity (Mus musculus [13]): inactive; Time (Mus musculus [14]): 9 min; Ratio (HEK293 [15]): 9.4; Time (Mus musculus [16]): 1 min; Time (Mus musculus [17]): <30 s; Ratio (HEK293 [18]): 0.9; Ratio (HEK293 [19]): 1.3; Time (Mus musculus [20]): <30 s; Time (Mus musculus [21]): 5 min; Time (Mus musculus [22]): 1 min; Ratio (HEK293 [23]): 9.2; Time (Mus musculus [24]): 1 min
3 | C[C@@]12CC[C@H](O)C[C@H]1CC[C@H]1[C@@H]3CC(=O)C[C@@H]3CC[C@@H]12 | Dose-dependent effect | 5.44 | 0.53 | 0.01 | 1.13 | 16.1 | 0.21 | 5.82 |  |  | 0.93 | 3.56 | Activity (Xenopus laevis [25]): inactive
4 | CO[C@H]1[C@H](O)CC[C@]2(C)[C@H]3CC[C@]4(C)CC(=O)C[C@H]4[C@@H]3CC[C@@H]12 | Dose-dependent effect | 5.50 |  | 0.02 | 0.72 |  |  | 5.18 | 4.87 |  | 0.88 | 0.69 | inhibition (Rattus norvegicus [26]): 65%
5 | CC(=O)[C@H]1CC[C@H]2[C@@H]3CC[C@H]4C[C@H](O)CC[C@]4(C)[C@H]3CC[C@]12C [BREXANOLONE] | Dose-dependent effect |  |  | 0.37 | 3.89 |  |  | 7.13 |  | 4.46 | 1.26 | 9.65 | 
6 | CO[C@@H]1C[C@]2(C)[C@H](CC[C@H]3[C@@H]4CC(=O)C[C@]4(C)CC[C@@H]32)C[C@H]1O | Dose-dependent effect | 5.54 |  | 0.01 | 1.03 |  |  | 5.52 | 4.99 |  | 0.91 | 2.95 | 
7 | CO[C@H]1[C@H]2CC[C@@H]3[C@H](CC[C@@]4(C)C(=O)CC[C@@H]34)[C@]2(C)CC[C@@H]1O | Dose-dependent effect | 6.23 |  | 0.05 | 3.67 |  |  | 6.70 | 5.53 |  | 1.21 | 12.2 | 
8 | CO[C@H]1C[C@@]2(C)[C@@H](CC[C@H]3[C@@H]4CC(=O)C[C@@]4(C)CC[C@@H]32)C[C@@H]1O | Dose-dependent effect | 5.50 |  | 0.01 | 1.23 |  |  | 5.90 | 5.03 |  | 0.92 | 4.48 | 
9 | CC(=O)[C@H]1CC[C@H]2[C@@H]3CC[C@H]4C[C@H](O)CC[C@]4(C)[C@H]3C(=O)C[C@]12C [ALFAXALONE] |  |  |  |  |  |  |  |  |  |  |  |  | Time (Mus musculus [16]): 1 min; Time (Mus musculus [17]): <30 s; Time (Mus musculus [20]): <30 s; Time (Mus musculus [27]): 4 min; Time (Mus musculus [22]): 1 min
10 | C[C@@]12CC[C@H]3[C@@H](CC[C@@H]4C[C@@H](O)CC[C@]43C)[C@@H]1CC(=O)C2 | Dose-dependent effect | 6.26 | 0.57 | 0.15 | 7.72 | 12.4 | 0.05 | 7.09 | 5.76 | 3.71 | 1.42 | 34.7 | Time (Mus musculus [14]): 3 min; Ratio (HEK293 [15]): 7.6; Time (Mus musculus [16]): 1 min; Time (Mus musculus [17]): <30 s; Ratio (HEK293 [18]): 1; Ratio (HEK293 [19]): 1.3; Time (Mus musculus [20]): <30 s; Time (Mus musculus [27]): 7 min; Time (Mus musculus [22]): 1 min; Ratio (HEK293 [23]): 7.8
11 | O=C1C[C@@H]2CC[C@H]3[C@@H](CC[C@@H]4C[C@@H](O)CC[C@H]43)[C@@H]2C1 | Dose-dependent effect |  | 0.49 | 0 | 0.76 | 11.5 | 0.27 | 5.69 |  | 2.77 | 0.8 | 1.65 | Activity (Xenopus laevis [25]): inactive; inhibition (Rattus norvegicus [26]): 88%; Activity (Xenopus laevis [28]): inactive
12 | CO[C@@H]1C[C@]2(C)[C@H](CC[C@@H]3[C@@H]2CC[C@@]2(C)C(=O)CC[C@@H]32)C[C@H]1O | Dose-dependent effect | 5.62 |  | -0.01 | 0.93 |  |  | 5.19 | < 5.00 |  | 0.93 | 1.53 | 
13 | CO[C@H]1[C@H](O)CC[C@]2(C)[C@H]3CC[C@]4(C)C(=O)CC[C@H]4[C@@H]3CC[C@@H]12 | Dose-dependent effect |  |  | 0.12 | 1.01 |  |  | < 4.52 |  |  | 1.08 | 0.91 | Activity (Xenopus laevis [25]): inactive; inhibition (Rattus norvegicus [26]): 45%; Activity (Xenopus laevis [28]): inactive
14 | C[C@]12CC[C@H]3[C@@H](CC[C@H]4C[C@H](O)CC[C@@]43C)[C@@H]1CC(=O)C2 | Dose-dependent effect | 5.44 |  | -0.02 | 1.38 |  |  | 6.05 | 5.12 |  | 1.01 | 9.98 | 
15 | CO[C@H]1C[C@@]2(C)[C@@H](CC[C@@H]3[C@@H]2CC[C@]2(C)C(=O)CC[C@@H]32)C[C@@H]1O | Dose-dependent effect | 5.29 |  | 0.08 | 1.04 |  |  | 5.66 | < 5.00 |  | 0.84 | 3.39 | 
